{
  "source": "ChEMBL document CHEMBL4152207",
  "about": "“Discovery of potent and selective BRD4 inhibitors capable of blocking TLR3-induced acute airway inflammation” (Eur J Med Chem, 2018)",
  "key": {"CREB-binding protein": {"target": "CREB-binding protein (Homo sapiens, UniProt Q92793)", "sequence (Q92793 whole entry)": "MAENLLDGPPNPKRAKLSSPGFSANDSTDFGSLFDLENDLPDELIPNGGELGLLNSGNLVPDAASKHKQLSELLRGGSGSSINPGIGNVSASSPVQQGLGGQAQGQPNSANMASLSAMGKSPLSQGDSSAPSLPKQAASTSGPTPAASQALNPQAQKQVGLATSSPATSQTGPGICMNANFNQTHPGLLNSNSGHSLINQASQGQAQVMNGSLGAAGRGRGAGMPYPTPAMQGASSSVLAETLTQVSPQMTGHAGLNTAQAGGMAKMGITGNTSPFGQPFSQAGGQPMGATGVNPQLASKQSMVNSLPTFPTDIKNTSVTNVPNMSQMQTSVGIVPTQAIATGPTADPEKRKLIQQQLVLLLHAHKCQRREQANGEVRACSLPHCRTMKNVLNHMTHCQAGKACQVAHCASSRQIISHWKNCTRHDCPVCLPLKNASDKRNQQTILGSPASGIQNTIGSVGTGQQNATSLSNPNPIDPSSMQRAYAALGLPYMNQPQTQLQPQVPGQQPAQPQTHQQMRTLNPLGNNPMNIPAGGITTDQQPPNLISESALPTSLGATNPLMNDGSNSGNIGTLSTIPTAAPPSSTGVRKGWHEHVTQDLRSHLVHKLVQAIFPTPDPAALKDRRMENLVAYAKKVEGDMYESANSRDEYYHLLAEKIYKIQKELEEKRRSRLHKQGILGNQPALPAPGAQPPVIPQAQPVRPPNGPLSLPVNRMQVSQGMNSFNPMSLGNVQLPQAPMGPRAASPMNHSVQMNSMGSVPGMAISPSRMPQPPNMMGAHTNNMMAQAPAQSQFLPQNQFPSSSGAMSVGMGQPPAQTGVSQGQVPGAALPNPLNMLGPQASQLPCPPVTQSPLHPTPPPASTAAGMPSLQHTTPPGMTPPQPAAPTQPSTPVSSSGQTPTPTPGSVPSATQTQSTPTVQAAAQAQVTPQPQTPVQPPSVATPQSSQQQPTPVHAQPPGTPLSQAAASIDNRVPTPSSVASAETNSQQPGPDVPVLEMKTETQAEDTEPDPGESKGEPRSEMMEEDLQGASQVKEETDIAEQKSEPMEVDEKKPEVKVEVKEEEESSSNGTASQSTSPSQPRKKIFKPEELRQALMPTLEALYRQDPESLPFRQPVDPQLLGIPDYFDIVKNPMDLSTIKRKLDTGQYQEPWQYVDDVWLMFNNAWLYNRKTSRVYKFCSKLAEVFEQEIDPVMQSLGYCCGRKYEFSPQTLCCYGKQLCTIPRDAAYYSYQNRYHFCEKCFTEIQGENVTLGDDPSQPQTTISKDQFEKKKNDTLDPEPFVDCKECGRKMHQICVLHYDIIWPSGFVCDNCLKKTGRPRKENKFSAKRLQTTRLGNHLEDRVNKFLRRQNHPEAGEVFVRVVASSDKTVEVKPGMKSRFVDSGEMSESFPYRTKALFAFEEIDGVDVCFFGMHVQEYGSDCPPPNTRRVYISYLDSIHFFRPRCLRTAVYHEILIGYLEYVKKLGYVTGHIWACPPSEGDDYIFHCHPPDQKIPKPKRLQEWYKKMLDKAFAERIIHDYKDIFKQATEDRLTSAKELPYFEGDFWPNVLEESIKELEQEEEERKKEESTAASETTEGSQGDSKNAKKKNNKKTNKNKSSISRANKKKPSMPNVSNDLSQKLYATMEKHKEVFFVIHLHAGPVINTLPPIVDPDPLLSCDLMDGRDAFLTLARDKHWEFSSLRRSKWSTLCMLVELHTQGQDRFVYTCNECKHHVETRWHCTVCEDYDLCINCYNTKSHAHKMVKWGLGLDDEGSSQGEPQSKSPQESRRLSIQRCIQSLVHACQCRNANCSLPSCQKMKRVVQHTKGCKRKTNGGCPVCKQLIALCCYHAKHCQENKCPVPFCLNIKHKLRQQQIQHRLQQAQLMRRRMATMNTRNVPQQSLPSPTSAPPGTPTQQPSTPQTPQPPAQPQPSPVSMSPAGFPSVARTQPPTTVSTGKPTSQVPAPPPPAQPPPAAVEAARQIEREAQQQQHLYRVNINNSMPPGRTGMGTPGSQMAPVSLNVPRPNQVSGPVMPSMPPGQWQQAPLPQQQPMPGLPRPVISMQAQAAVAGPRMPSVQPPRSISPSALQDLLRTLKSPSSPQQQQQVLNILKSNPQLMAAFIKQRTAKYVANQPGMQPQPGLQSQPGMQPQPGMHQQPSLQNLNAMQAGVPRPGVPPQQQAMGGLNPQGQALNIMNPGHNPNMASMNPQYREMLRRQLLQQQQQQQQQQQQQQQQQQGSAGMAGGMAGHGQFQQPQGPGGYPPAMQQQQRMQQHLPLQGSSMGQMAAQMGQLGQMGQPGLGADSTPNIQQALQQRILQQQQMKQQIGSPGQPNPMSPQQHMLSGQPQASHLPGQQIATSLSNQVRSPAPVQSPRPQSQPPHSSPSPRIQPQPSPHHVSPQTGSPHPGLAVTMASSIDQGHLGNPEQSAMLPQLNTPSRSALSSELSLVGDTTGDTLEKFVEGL", "assay": "Inhibition of CBP (unknown origin) after 1 hr by TR-FRET assay", "procedure,_shortened": "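Isolated bromodomain in a kit TR-FRET assay. Inhibitor series 0.01 nM to 100 μM, incubated 1 h at room temperature. Excitation 340 nm, emission read at 620 and 670 nm with 100 μs delay and 500 μs window. IC50 from the sigmoidal plot of the 670/620 ratio against concentration. Mean of at least two runs.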"}, "[1]": {"assay": "Volume of distribution at steady state in rat at 10 mg/kg, iv", "format": "ADME, organism-based", "conditions": "in vivo, read-out: Vdss"}, "[2]": {"assay": "Cmax in rat at 20 mg/kg, po", "format": "ADME, organism-based", "parameters": "dose 20 mg/kg, route oral", "conditions": "in vivo"}, "Mus musculus [3]": {"test_system": "Mus musculus", "assay": "Anti-inflammatory activity in poly(I:C)-induced airway inflammation C57BL/6 mouse model assessed as reduction in mKC expression in lung at 10 mg/kg, ip administered 1 day prior to poly(I:C) stimulation and redosed on day 2 followed by poly(I:C) stimulation", "format": "functional, organism-based", "procedure,_shortened": "(§1)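 Male C57BL/6J mice, 12 weeks old, were given 10 mg/kg i.p. one day before stimulation. The next day they got a second dose, immediately followed by intranasal poly(I:C) (300 μg in 50 μL PBS) or PBS alone. Compound was taken up in DMSO and diluted in 10% hydroxypropyl β-cyclodextrin in PBS. Mice were euthanized one day later and lung tissue was collected for cytokine expression.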"}, "Mus musculus [4]": {"test_system": "Mus musculus", "assay": "Anti-inflammatory activity in poly(I:C)-induced airway inflammation C57BL/6 mouse model assessed as reduction in mISG54 expression in lung at 10 mg/kg, ip administered 1 day prior to poly(I:C) stimulation and redosed on day 2 followed by poly(I:C) stimulation", "format": "functional, organism-based", "procedure,_shortened": "as §1"}, "Mus musculus [5]": {"test_system": "Mus musculus", "assay": "Anti-inflammatory activity in poly(I:C)-induced airway inflammation C57BL/6 mouse model assessed as reduction in mIL6 expression in lung at 10 mg/kg, ip administered 1 day prior to poly(I:C) stimulation and redosed on day 2 followed by poly(I:C) stimulation", "format": "functional, organism-based", "procedure,_shortened": "as §1"}, "Mus musculus [6]": {"test_system": "Mus musculus", "assay": "Anti-inflammatory activity in poly(I:C)-induced airway inflammation C57BL/6 mouse model assessed as reduction in mCIG5 expression in lung at 10 mg/kg, ip administered 1 day prior to poly(I:C) stimulation and redosed on day 2 followed by poly(I:C) stimulation", "format": "functional, organism-based", "procedure,_shortened": "as §1"}, "Mus musculus [7]": {"test_system": "Mus musculus", "assay": "Toxicity in mouse assessed as effect on RBC levels at 1 to 50 mg/kg, ip dosed daily for 1 month", "format": "organism-based", "conditions": "in vivo"}, "Mus musculus [8]": {"test_system": "Mus musculus", "assay": "Toxicity in mouse assessed as effect on WBC levels at 1 to 50 mg/kg, ip dosed daily for 1 month", "format": "organism-based", "conditions": "in vivo"}, "Mus musculus [9]": {"test_system": "Mus musculus", "assay": "Toxicity in mouse assessed as effect on nuetrophils level at 1 to 50 mg/kg, ip dosed daily for 1 month", "format": "organism-based", "conditions": "in vivo"}, "Mus musculus [10]": {"test_system": "Mus musculus", "assay": "Toxicity in mouse assessed as effect on platelet level at 1 to 50 mg/kg, ip dosed daily for 1 month", "format": "organism-based", "conditions": "in vivo"}, "Mus musculus [11]": {"test_system": "Mus musculus", "assay": "Hepatotoxicity in mouse assessed as effect on albumin level at 1 to 50 mg/kg, ip dosed daily for 1 month", "format": "toxicity, organism-based", "conditions": "in vivo", "procedure,_shortened": "(§2)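 Groups of n = 5 mice were dosed daily at 1-50 mg/kg for one month. Liver function markers (albumin, globulin, ALK, ALT) were measured alongside body weight, blood counts and renal markers.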"}, "Mus musculus [12]": {"test_system": "Mus musculus", "assay": "Hepatotoxicity in mouse assessed as effect on globulin level at 1 to 50 mg/kg, ip dosed daily for 1 month", "format": "toxicity, organism-based", "conditions": "in vivo", "procedure,_shortened": "as §2"}, "Mus musculus [13]": {"test_system": "Mus musculus", "assay": "Hepatotoxicity in mouse assessed as effect on ALKP level at 1 to 50 mg/kg, ip dosed daily for 1 month", "format": "toxicity, organism-based", "conditions": "in vivo", "procedure,_shortened": "as §2"}, "Mus musculus [14]": {"test_system": "Mus musculus", "assay": "Renal toxicity in mouse assessed as effect on CRE level at 1 to 50 mg/kg, ip dosed daily for 1 month", "format": "organism-based", "conditions": "in vivo"}, "[15]": {"target": "B2 bradykinin receptor (Homo sapiens) (UniProt P30411)", "assay": "Displacement of [3H]bradykinin from human recombinant B2 receptor at 10 uM after 60 mins by scintillation counting analysis relative to control"}, "Rattus norvegicus [16]": {"species_on_record": "Rattus norvegicus", "assay": "Displacement of [3H]flunitrazepam from rat brain central BZD at 10 uM after 60 mins by radioligand binding assay relative to control"}, "[17]": {"target": "Cannabinoid receptor 2 (Homo sapiens) (UniProt P34972)", "sequence (P34972 whole entry)": "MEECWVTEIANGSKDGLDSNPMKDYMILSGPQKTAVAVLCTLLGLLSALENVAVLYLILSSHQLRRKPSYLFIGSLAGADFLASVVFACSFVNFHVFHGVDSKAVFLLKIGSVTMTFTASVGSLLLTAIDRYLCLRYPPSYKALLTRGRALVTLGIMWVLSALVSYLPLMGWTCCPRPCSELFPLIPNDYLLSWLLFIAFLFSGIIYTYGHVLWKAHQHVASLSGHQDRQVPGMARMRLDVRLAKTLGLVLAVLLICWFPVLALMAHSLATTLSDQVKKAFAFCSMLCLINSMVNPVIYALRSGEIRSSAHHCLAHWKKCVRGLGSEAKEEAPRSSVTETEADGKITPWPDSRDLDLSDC", "assay": "Displacement of [3H]WIN 55212-2 from human recombinant CB2 receptor at 10 uM after 120 mins by scintillation counting analysis relative to control"}, "[18]": {"target": "D(1A) dopamine receptor (Homo sapiens) (UniProt P21728)", "assay": "Displacement of [3H]-SCH 23390 from human recombinant dopamine D1 receptor at 10 uM after 60 mins by scintillation counting analysis relative to control"}, "[19]": {"target": "Endothelin-1 receptor (Homo sapiens) (UniProt P25101)", "sequence (P25101 whole entry)": "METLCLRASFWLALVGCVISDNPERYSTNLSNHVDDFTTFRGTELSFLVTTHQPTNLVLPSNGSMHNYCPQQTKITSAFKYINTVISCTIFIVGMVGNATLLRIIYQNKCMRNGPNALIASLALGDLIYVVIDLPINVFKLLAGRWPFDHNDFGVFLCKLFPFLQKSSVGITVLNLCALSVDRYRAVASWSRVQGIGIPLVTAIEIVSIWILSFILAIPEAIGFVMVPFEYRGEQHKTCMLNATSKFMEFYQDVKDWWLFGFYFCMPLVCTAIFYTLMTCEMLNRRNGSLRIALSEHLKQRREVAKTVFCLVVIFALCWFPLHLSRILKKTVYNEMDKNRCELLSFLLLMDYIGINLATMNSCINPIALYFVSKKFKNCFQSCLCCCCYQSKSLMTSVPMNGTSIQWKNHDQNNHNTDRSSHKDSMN", "assay": "Displacement of [125I]endothelin-1 from human recombinant endothelin ETA receptor at 10 uM after 120 mins by scintillation counting analysis relative to control"}, "[20]": {"target": "Glutamate [NMDA] receptor (Homo sapiens) (UniProt Q05586+Q12879+Q13224+O15399+O60391+Q14957+Q8TCU5)", "assay": "Binding affinity to NMDA receptor (unknown origin) at 10 uM by antgonist radioligand assay relative to control", "format": "protein-complex assay"}, "[21]": {"target": "Muscarinic acetylcholine receptor M1 (Homo sapiens) (UniProt P11229)", "assay": "Displacement of [125I]pirenzepine from human recombinant M1 receptor at 10 uM after 60 mins by scintillation counting analysis relative to control"}, "[22]": {"target": "5-hydroxytryptamine receptor 3A (Homo sapiens) (UniProt P46098)", "sequence (P46098 whole entry)": "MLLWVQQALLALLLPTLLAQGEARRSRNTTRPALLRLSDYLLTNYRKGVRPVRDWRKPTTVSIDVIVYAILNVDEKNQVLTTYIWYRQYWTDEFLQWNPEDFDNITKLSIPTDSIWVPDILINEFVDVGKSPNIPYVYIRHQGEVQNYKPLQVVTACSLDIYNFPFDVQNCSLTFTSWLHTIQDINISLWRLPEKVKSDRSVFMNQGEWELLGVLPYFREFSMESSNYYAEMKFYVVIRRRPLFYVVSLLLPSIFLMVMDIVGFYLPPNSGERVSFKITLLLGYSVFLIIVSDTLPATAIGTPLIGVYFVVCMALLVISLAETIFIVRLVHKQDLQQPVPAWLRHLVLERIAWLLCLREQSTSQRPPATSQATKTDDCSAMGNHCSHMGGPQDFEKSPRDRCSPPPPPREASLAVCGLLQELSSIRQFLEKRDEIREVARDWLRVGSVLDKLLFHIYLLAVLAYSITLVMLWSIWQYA", "assay": "Displacement of [3H]BRL 43694 from human recombinant 5-HT3 receptor at 10 uM after 120 mins by scintillation counting analysis relative to control"}, "[23]": {"target": "Cav1.2 (L-type calcium channel) (Rattus norvegicus, UniProt P22002)", "assay": "Displacement of [3H]nitrendipine from rat Cav1.2 (L-type) at 10 uM after 90 mins by scintillation counting analysis relative to control", "conditions": "probe [3H]nitrendipine, read-out: Activity"}, "Rattus norvegicus [24]": {"species_on_record": "Rattus norvegicus", "assay": "Displacement of [125I]alpha-dendrotoxin from rat Voltage-gated potassium channel at 10 uM after 60 mins by scintillation counting analysis relative to control", "procedure,_shortened": "(§3)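 Run within a commercial off-target panel of receptors and enzymes, with compound tested at a single concentration of 10 μM.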"}, "[25]": {"target": "Prostaglandin G/H synthase 1 (Homo sapiens) (UniProt P23219)", "assay": "Inhibition of human recombinant COX1 using arachidonic acid as substrate after 3 mins by fluorimetric analysis", "parameters": "scale not given: the % may be the effect or the level left"}, "[26]": {"target": "cGMP-inhibited 3',5'-cyclic phosphodiesterase 3A (Homo sapiens) (UniProt Q14432)", "sequence (Q14432 whole entry)": "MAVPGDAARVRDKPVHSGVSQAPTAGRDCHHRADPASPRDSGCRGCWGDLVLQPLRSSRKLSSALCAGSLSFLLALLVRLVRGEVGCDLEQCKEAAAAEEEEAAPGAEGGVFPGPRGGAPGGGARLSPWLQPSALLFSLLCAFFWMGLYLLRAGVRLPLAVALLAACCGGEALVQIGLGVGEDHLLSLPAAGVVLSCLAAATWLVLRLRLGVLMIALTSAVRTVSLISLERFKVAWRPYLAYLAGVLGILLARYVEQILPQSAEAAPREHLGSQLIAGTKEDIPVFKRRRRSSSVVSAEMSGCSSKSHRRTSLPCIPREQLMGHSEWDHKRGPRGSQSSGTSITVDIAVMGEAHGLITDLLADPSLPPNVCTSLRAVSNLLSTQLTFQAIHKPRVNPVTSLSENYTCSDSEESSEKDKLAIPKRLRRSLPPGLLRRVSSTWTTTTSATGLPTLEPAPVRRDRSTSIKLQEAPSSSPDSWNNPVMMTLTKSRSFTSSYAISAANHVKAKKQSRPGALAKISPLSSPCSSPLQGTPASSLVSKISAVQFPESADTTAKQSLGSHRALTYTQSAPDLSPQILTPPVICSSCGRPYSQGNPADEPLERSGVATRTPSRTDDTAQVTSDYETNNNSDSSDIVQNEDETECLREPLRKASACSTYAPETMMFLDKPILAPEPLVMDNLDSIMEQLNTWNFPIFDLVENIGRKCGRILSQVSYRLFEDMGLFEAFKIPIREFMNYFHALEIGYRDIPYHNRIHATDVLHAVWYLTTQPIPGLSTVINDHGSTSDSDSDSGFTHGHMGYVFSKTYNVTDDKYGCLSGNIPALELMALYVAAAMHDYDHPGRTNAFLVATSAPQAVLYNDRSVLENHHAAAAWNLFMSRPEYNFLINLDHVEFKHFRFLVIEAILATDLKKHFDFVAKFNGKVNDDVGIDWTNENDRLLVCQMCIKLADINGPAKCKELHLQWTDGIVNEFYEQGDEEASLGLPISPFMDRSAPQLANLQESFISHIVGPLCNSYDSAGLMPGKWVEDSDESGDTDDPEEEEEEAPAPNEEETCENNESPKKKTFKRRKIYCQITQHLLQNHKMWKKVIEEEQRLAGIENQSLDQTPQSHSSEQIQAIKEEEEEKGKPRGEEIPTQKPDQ", "assay": "Displacement of [3H]cAMP from human recombinant PDE3A at 10 uM after 20 mins by scintillation counting analysis relative to control"}, "[27]": {"target": "Acetylcholinesterase (Homo sapiens) (UniProt P22303)", "assay": "Inhibition of human recombinant ACHE using acetylthiocholine as substrate after 30 mins by spectrophotometric relative to control", "parameters": "scale not given: the % may be the effect or the level left", "procedure,_shortened": "as §3"}, "[28]": {"target": "Inhibitor of nuclear factor kappa-B kinase subunit alpha (Homo sapiens) (UniProt O15111)", "assay": "Inhibition of human recombinant IKKalpha using Ulight-IkappaB-alpha as substrate after 30 mins relative to control", "parameters": "scale not given: the % may be the effect or the level left"}, "Mus musculus [29]": {"test_system": "Mus musculus", "assay": "Hepatotoxicity in mouse at 1 to 50 mg/kg, ip dosed daily for 1 month by histological analysis", "format": "toxicity, organism-based", "conditions": "in vivo"}, "Mus musculus [30]": {"test_system": "Mus musculus", "assay": "Pulmonary toxicity in mouse at 1 to 50 mg/kg, ip dosed daily for 1 month by histological analysis", "format": "organism-based", "conditions": "in vivo"}},
  "note": "The source made the active and inactive calls. The rule behind the calls is not given here.",
  "data": [
    {"smiles": "Cc1cc(/N=N/c2ccc(S(=O)(=O)NC3CCCC3)cc2)c(N)cc1O", "values": [
      {"measurement": "IC50", "setting": "CREB-binding protein", "value": "> 10", "unit": "µM"},
      {"measurement": "Vd", "setting": "[1]", "value": 1.12, "unit": "L/kg"},
      {"measurement": "Cmax", "setting": "[2]", "value": 36, "unit": "ng/mL"},
      {"measurement": "Activity", "setting": "Mus musculus [3]", "value": "Active"},
      {"measurement": "Activity", "setting": "Mus musculus [4]", "value": "Active"},
      {"measurement": "Activity", "setting": "Mus musculus [5]", "value": "Active"},
      {"measurement": "Activity", "setting": "Mus musculus [6]", "value": "Active"},
      {"measurement": "Activity", "setting": "Mus musculus [7]", "value": "Non-Toxic"},
      {"measurement": "Activity", "setting": "Mus musculus [8]", "value": "Non-Toxic"},
      {"measurement": "Activity", "setting": "Mus musculus [9]", "value": "Non-Toxic"},
      {"measurement": "Activity", "setting": "Mus musculus [10]", "value": "Non-Toxic"},
      {"measurement": "Activity", "setting": "Mus musculus [11]", "value": "Non-Toxic"},
      {"measurement": "Activity", "setting": "Mus musculus [12]", "value": "Non-Toxic"},
      {"measurement": "Activity", "setting": "Mus musculus [13]", "value": "Non-Toxic"},
      {"measurement": "Activity", "setting": "Mus musculus [14]", "value": "Non-Toxic"},
      {"measurement": "Activity", "setting": "[15]", "value": -2.4, "unit": "%"},
      {"measurement": "Activity", "setting": "Rattus norvegicus [16]", "value": 8.3, "unit": "%"},
      {"measurement": "Activity", "setting": "[17]", "value": 59.3, "unit": "%"},
      {"measurement": "Activity", "setting": "[18]", "value": 21.9, "unit": "%"},
      {"measurement": "Activity", "setting": "[19]", "value": -4.3, "unit": "%"},
      {"measurement": "Activity", "setting": "[20]", "value": 17, "unit": "%"},
      {"measurement": "Activity", "setting": "[21]", "value": -1.5, "unit": "%"},
      {"measurement": "Activity", "setting": "[22]", "value": -12.9, "unit": "%"},
      {"measurement": "inhibition at […], 10 µM", "setting": "[23]", "value": 42, "unit": "%"},
      {"measurement": "Activity", "setting": "Rattus norvegicus [24]", "value": 8.5, "unit": "%"},
      {"measurement": "Activity", "setting": "[25]", "value": "28.2 to 41.6", "unit": "%"},
      {"measurement": "Activity", "setting": "[26]", "value": 46, "unit": "%"},
      {"measurement": "Activity", "setting": "[27]", "value": 11.7, "unit": "%"},
      {"measurement": "Activity", "setting": "[28]", "value": -14.2, "unit": "%"},
      {"measurement": "Activity", "setting": "Mus musculus [29]", "value": "Non-Toxic"},
      {"measurement": "Activity", "setting": "Mus musculus [30]", "value": "Non-Toxic"}
    ]}
  ]
}
